Source: ChEMBL document CHEMBL1155976, “Synthesis and preliminary pharmacological evaluation of imidazo[2,1-f]purine-2,4-dione derivatives” (Eur J Med Chem, 2009)
Activity calls are given as the source filed them. No cut-off for these calls is given here.

Tests used:
Mus musculus [1] = test: Agonist activity at 5HT1A receptor in Swiss albino mouse assessed as decrease in rectal temperature at 5 mg/kg, ip after 90 mins; format: functional, organism-based; set-up: dose 5 mg/kg
Summary of the method: (§1)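 Male Albino Swiss mice (24–28 g), free food and water, room at 20 ± 1 °C; test agent suspended in 1% aqueous Tween 80, given ip at 10 ml/kg. Rectal temperature read with a thermometer at 30, 60, 90 and 120 min after dosing. Result expressed as Δt from basal temperature taken at the start; six to ten animals per group, each used once.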

[2] = target: 5-hydroxytryptamine receptor 2A (Rattus norvegicus, UniProt P14842); test: Displacement of [3H]ketanserin from 5HT2A receptor in rat cerebral cortex after 20 mins by liquid scintillation counting; format: tissue-based
Sequence of 5-hydroxytryptamine receptor 2A (P14842 whole entry): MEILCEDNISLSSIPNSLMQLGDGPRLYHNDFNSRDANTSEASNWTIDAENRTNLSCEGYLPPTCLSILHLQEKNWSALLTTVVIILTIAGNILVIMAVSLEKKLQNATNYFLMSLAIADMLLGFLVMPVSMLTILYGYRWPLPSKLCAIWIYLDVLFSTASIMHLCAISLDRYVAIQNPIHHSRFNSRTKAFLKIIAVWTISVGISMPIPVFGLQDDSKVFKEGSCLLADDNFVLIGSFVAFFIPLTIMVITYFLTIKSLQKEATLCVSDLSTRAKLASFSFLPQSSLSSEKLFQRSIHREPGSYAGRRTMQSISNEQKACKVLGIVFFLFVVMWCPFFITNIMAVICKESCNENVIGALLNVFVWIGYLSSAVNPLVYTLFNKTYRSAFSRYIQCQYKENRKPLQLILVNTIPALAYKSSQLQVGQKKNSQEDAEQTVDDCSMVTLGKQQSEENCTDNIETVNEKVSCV
Summary of the method: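 Rat cerebral cortex homogenised in 50 mM Tris-HCl pH 7.7, spun at 32000 × g, preincubated 10 min at 37 °C, resuspended in 50 volumes. Incubated with 0.6 nM [3H]-ketanserin and test agent (10^-10 to 10^-4 M) at 37 °C for 20 min; mianserin as displacer. GF/B filtration, scintillation counting; Ki from ≥3 experiments, 10 concentrations in triplicate.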

D(2) dopamine receptor = D(2) dopamine receptor (Rattus norvegicus, UniProt P61169); test: Displacement of [3H]spiperone from dopamine D2 receptor in rat striatum membrane after 30 mins by liquid scintillation counting; format: cell membranes
Sequence of D(2) dopamine receptor (P61169 whole entry): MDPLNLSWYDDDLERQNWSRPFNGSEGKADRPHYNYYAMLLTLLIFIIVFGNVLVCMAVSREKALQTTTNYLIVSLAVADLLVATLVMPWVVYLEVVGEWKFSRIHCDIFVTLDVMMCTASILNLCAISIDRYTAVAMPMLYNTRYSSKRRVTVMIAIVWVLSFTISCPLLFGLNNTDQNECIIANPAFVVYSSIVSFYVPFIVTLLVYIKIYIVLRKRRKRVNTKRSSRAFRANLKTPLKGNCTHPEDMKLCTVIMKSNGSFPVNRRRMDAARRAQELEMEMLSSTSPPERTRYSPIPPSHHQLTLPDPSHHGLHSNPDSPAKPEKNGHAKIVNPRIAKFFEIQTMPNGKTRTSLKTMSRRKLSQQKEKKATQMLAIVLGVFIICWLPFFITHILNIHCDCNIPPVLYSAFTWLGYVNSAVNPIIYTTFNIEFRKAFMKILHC
Summary of the method: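 Rat striatum homogenised in 50 mM potassium phosphate pH 7.4 and spun twice at 20000 × g. Membranes (3 mg wet weight) incubated with 1 nM [3H]-spiperone and test agent in 0.5 ml for 30 min at 37 °C. Nonspecific binding with (+)butaclamol. GF/B filtration, two washes with ice-cold buffer, scintillation counting; Ki from ≥3 experiments, 10 concentrations in triplicate.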

Mus musculus [3] = test: Agonist activity at 5HT1A receptor in ip dosed Swiss albino mouse assessed as decrease in rectal temperature; format: functional, organism-based; summary of the method: as §1
[4] = target: T1, 5-hydroxytryptamine receptor 1A (Rattus norvegicus, UniProt P19327); test: Displacement of [3H]8-OH-DPAT from 5HT1A receptor in rat cerebral cortex after 15 mins by liquid scintillation counting; format: tissue-based
T1 sequence (P19327 whole entry): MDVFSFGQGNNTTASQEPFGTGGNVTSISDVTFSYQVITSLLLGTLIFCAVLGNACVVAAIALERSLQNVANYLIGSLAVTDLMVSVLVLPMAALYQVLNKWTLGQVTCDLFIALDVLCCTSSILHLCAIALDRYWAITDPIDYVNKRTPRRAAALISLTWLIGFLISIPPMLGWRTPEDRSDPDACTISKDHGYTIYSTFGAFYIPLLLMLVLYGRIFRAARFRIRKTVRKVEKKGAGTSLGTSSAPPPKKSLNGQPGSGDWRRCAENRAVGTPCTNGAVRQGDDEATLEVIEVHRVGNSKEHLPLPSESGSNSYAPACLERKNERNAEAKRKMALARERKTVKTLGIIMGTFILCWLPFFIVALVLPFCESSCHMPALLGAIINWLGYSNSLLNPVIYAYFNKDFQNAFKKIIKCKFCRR

Mus musculus [5] = test: Agonist activity at 5HT1A receptor in Swiss albino mouse assessed as decrease in rectal temperature at 10 mg/kg, ip after 120 mins; format: functional, organism-based; set-up: dose 10 mg/kg; summary of the method: as §1
Mus musculus [6] = test: Agonist activity at 5HT1A receptor in Swiss albino mouse assessed as decrease in rectal temperature at 5 mg/kg, ip after 60 mins; format: functional, organism-based; set-up: dose 5 mg/kg; summary of the method: as §1
Mus musculus [7] = test: Agonist activity at 5HT1A receptor in Swiss albino mouse assessed as decrease in rectal temperature at 5 mg/kg, ip after 120 mins; format: functional, organism-based; set-up: dose 5 mg/kg; summary of the method: as §1
Mus musculus [8] = test: Agonist activity at 5HT1A receptor in Swiss albino mouse assessed as decrease in rectal temperature at 10 mg/kg, ip after 60 mins in presence of WAY 100635 administered 15 mins before drug challenge; format: functional, organism-based; set-up: dose 10 mg/kg
Summary of the method: (§2)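 Male Albino Swiss mice (24–28 g). WAY 100635 (0.1 mg/kg, sc, in distilled water) given 15 min before test agent (ip, suspended in 1% Tween 80, 10 ml/kg). Rectal temperature recorded 30 and 60 min after test agent injection. Expressed as Δt versus basal temperature at the start of the experiment.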

Rattus norvegicus [9] = test: Behavioral activity in Wistar rat assessed as induction of lower lip retraction at 10 to 20 mg/kg, ip; format: functional, organism-based
Summary of the method: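 Male Wistar rats (290–310 g); agent ip in 1% Tween 80 at 2 ml/kg. Rats housed singly in cages and scored 15, 30 and 45 min after dosing: 0 = lower incisors not visible, 0.5 = partly, 1 = fully visible. Maximum total score 3 per rat.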

Mus musculus [10] = test: Agonist activity at 5HT1A receptor in Swiss albino mouse assessed as decrease in rectal temperature at 10 mg/kg, ip after 90 mins; format: functional, organism-based; set-up: dose 10 mg/kg; summary of the method: as §1
Mus musculus [11] = test: Agonist activity at 5HT1A receptor in Swiss albino mouse assessed as decrease in rectal temperature at 5 mg/kg, ip after 30 mins; format: functional, organism-based; set-up: dose 5 mg/kg; summary of the method: as §1
Rattus norvegicus [12] = test: Behavioral activity in Wistar rat assessed as reduction of 8-OH-DPAT-induced lower lip retraction at 10 to 20 mg/kg, ip administered 45 mins before 8-OH-DPAT challenge; format: functional, organism-based
Mus musculus [13] = test: Agonist activity at 5HT1A receptor in Swiss albino mouse assessed as decrease in rectal temperature at 10 mg/kg, ip after 30 mins in presence of WAY 100635 administered 15 mins before drug challenge; format: functional, organism-based; set-up: dose 10 mg/kg; summary of the method: as §2
Mus musculus [14] = test: Agonist activity at 5HT1A receptor in Swiss albino mouse assessed as decrease in rectal temperature at 10 mg/kg, ip after 60 mins; format: functional, organism-based; set-up: dose 10 mg/kg; summary of the method: as §1
Mus musculus [15] = test: Agonist activity at 5HT1A receptor in Swiss albino mouse assessed as decrease in rectal temperature at 10 mg/kg, ip after 30 mins; format: functional, organism-based; set-up: dose 10 mg/kg; summary of the method: as §1
Mus musculus [16] = test: Antidepressant activity in Swiss albino mouse assessed as reduction of immobility time at 20 mg/kg, ip administered 30 mins before test by forced swimming test; format: functional; conditions: route intraperitoneal
Summary of the method: (§3)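 Male Albino Swiss mice (24–28 g); agent suspended in 1% aqueous Tween 80, ip 10 ml/kg, 30 min before the test. Total immobility time scored over the last 4 min of a 6-min swim session. n = 8–10 mice per group; mean ± SEM, compared with vehicle.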

Mus musculus [17] = test: Antidepressant activity in Swiss albino mouse assessed as reduction of immobility time at 30 mg/kg, ip administered 30 mins before test by forced swimming test; format: functional; conditions: route intraperitoneal; summary of the method: as §3
Mus musculus [18] = test: Sedative activity in Swiss albino mouse assessed as reduction on spontaneous locomotor activity at 10 mg/kg, ip administered 30 mins before test measured for 6 mins; format: ADME, organism-based; set-up: dose 10 mg/kg, route intraperitoneal; conditions: in vivo, 0.1 h
Mus musculus [19] = test: Sedative activity in Swiss albino mouse assessed as reduction on spontaneous locomotor activity at 20 mg/kg, ip administered 30 mins before test measured for 30 mins; format: ADME, organism-based; set-up: dose 20 mg/kg, route intraperitoneal; conditions: in vivo, 0.5 h
Summary of the method: (§4)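 Male Albino Swiss mice (24–28 g); agent ip in 1% Tween 80, 30 min before the test. Locomotor activity counted as number of crossings during 6-min and 30-min sessions. n = 8–10 mice per group; mean ± SEM versus vehicle.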

Mus musculus [20] = test: Sedative activity in Swiss albino mouse assessed as reduction on spontaneous locomotor activity at 20 mg/kg, ip administered 30 mins before test measured for 6 mins; format: ADME, organism-based; set-up: dose 20 mg/kg, route intraperitoneal; conditions: in vivo, 0.1 h; summary of the method: as §4
Mus musculus [21] = test: Antidepressant activity in Swiss albino mouse assessed as reduction of immobility time at 10 mg/kg, ip administered 30 mins before test by forced swimming test; format: functional; conditions: route intraperitoneal; summary of the method: as §3
Mus musculus [22] = test: Sedative activity in Swiss albino mouse assessed as reduction on spontaneous locomotor activity at 30 mg/kg, ip administered 30 mins before test measured for 30 mins; format: ADME, organism-based; set-up: dose 30 mg/kg, route intraperitoneal; conditions: in vivo, 0.5 h; summary of the method: as §4
Mus musculus [23] = test: Sedative activity in Swiss albino mouse assessed as reduction on spontaneous locomotor activity at 30 mg/kg, ip administered 30 mins before test measured for 6 mins; format: ADME, organism-based; set-up: dose 30 mg/kg, route intraperitoneal; conditions: in vivo, 0.1 h; summary of the method: as §4
Mus musculus [24] = test: Sedative activity in Swiss albino mouse assessed as reduction on spontaneous locomotor activity at 10 mg/kg, ip administered 30 mins before test measured for 30 mins; format: ADME, organism-based; set-up: dose 10 mg/kg, route intraperitoneal; conditions: in vivo, 0.5 h
Mus musculus [25] = test: Anxiolytic activity in Swiss albino mouse assessed as number of punished crossings at 10 mg/kg, ip administered 30 mins before test measured for 60s by four plate test; format: functional; conditions: route intraperitoneal
Summary of the method: (§5)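 Male Albino Swiss mice. Box with four metal floor plates separated by 4 mm gaps; 120 V between adjacent plates for 0.5 s delivered on crossing. Mice explored 15 s before testing. Agent (ip, 1% Tween 80) given 30 min before the test. Punished crossings counted; n = 10 mice per group, mean ± SEM.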

Mus musculus [26] = test: Anxiolytic activity in Swiss albino mouse assessed as number of punished crossings at 20 mg/kg, ip. administered 30 mins before test measured for 60s by four plate test; format: functional; summary of the method: as §5
Rattus norvegicus [27] = test: Behavioral activity in Wistar rat assessed as reduction of 8-OH-DPAT-induced lower lip retraction at 10 to 20 mg/kg, ip administered 45 mins before 8-OH-DPAT challenge

SMILES | Ki [2] [µM] | Ki (D(2) dopamine receptor) [µM] | Activity (Mus musculus [3]) | Ki [4] [µM] | deltaT (Mus musculus [1]) [°C] | deltaT (Mus musculus [6]) [°C] | deltaT (Mus musculus [7]) [°C] | deltaT (Mus musculus [10]) [°C] | deltaT (Mus musculus [11]) [°C] | deltaT (Mus musculus [13]) [°C] | deltaT (Mus musculus [14]) [°C] | deltaT (Mus musculus [15]) [°C] | also measured
CN(C)CCCN1c2ccccc2CCc2ccccc21 [IMIPRAMINE] | – | – | – | – | – | – | – | – | – | – | – | – | Activity (Mus musculus [16]): 107.8 s; Activity (Mus musculus [17]): 76.4 s; Activity (Mus musculus [18]): 338; Activity (Mus musculus [19]): 625.3; Activity (Mus musculus [20]): 314.9; Activity (Mus musculus [21]): 149.1 s; Activity (Mus musculus [22]): 602.3; Activity (Mus musculus [23]): 300.9; Activity (Mus musculus [24]): 876.8
Cn1c(=O)c2c(nc3nc(NCCCN4CCN(c5ccccc5)CC4)c(Br)cn32)n(C)c1=O | 0.297 | – | – | – | – | – | – | – | – | – | – | – | –
Cn1c(=O)c2c(nc3n2CC(C(=O)NCCN2CCN(c4ccccc4)CC2)N3)n(C)c1=O (stereo not drawn) | – | – | – | > 1 | – | – | – | – | – | – | – | – | –
COc1ccccc1N1CCN(CCN(C(=O)C2CCCCC2)c2ccccn2)CC1 | – | – | – | – | – | – | – | – | – | – | – | – | Activity (Rattus norvegicus [27]): Active

The next lines start with results.

Ki [2] [µM] | Ki (D(2) dopamine receptor) [µM] | Activity (Mus musculus [3]) | Ki [4] [µM] | SMILES | deltaT (Mus musculus [1]) [°C] | deltaT (Mus musculus [6]) [°C] | deltaT (Mus musculus [7]) [°C] | deltaT (Mus musculus [10]) [°C] | deltaT (Mus musculus [11]) [°C] | deltaT (Mus musculus [13]) [°C] | deltaT (Mus musculus [14]) [°C] | deltaT (Mus musculus [15]) [°C] | also measured
> 1 | 0.345 | Dose-dependent effect | 0.0168 | COc1ccccc1N1CCN(CCCn2c(C)cn3c4c(=O)n(C)c(=O)n(C)c4nc23)CC1 | -0.3 | -0.4 | -0.1 | -0.6 | -0.4 | -1 | -0.5 | -0.9 | deltaT (Mus musculus [5]): -0.2 °C; deltaT (Mus musculus [8]): -0.9 °C; Activity (Rattus norvegicus [9]): inactive; Activity (Rattus norvegicus [12]): inactive
> 1 | > 1 | Dose-dependent effect | 0.0248 | Cn1c(=O)c2c(nc3n(CCCN4CCN(c5ccccc5)CC4)ccn23)n(C)c1=O | -0.2 | -0.4 | 0 | -0.4 | -0.6 | -0.3 | -0.4 | -1.2 | Activity (Mus musculus [16]): 87.9 s; Activity (Mus musculus [17]): 88.9 s; Activity (Mus musculus [19]): 255.6; Activity (Mus musculus [25]): 4.7; Activity (Mus musculus [20]): 146.4; Activity (Mus musculus [21]): 147.5 s; Activity (Mus musculus [26]): 6.3; Activity (Mus musculus [22]): 221; Activity (Rattus norvegicus [12]): Active; Activity (Mus musculus [23]): 139.2
0.813 | > 1 | – | 0.0965 | Cn1c(=O)c2c(nc3n(CCCN4CCN(c5ccccc5)CC4)c(-c4ccccc4)cn23)n(C)c1=O | – | – | – | – | – | – | – | – | –
0.403 | 0.767 | Dose-dependent effect | 0.0171 | Cc1cn2c3c(=O)n(C)c(=O)n(C)c3nc2n1CCCN1CCN(c2cccc(Cl)c2)CC1 | -0.5 | -0.4 | -0.1 | -0.8 | -0.5 | -0.9 | -0.7 | -1 | deltaT (Mus musculus [5]): -0.1 °C; deltaT (Mus musculus [8]): -0.5 °C; Activity (Rattus norvegicus [9]): inactive
